Laboratory results from ChEMBL document CHEMBL1649230, “Aryl rhodanines specifically inhibit staphylococcal and enterococcal biofilm formation” (Antimicrob Agents Chemother, 2009).
The source made the active and inactive calls. No cut-off for these calls is given here.

Legend:
[1] = test system: Staphylococcus aureus; assay: Antimicrobial activity against Staphylococcus aureus ATCC 35556 assessed as inhibition of bacterial biofilm formation after 18 hrs by broth microdilution method in presence of 1 ug/ml fibrinogen; format: functional
In short: (§1)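 Polystyrene 96-well wells precoated with 100 μl fibronectin or fibrinogen (0–20 μg protein/ml) for 24 h at 4°C. Wells then washed with sterile water. The standard MBIC biofilm assay followed: 0.5× TSB with 1% glucose, 2% DMSO, 18 h at 37°C, crystal violet read at OD600.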

[2] = test system: Staphylococcus aureus; assay: Antimicrobial activity against Staphylococcus aureus ATCC 35556 assessed as inhibition of bacterial biofilm formation after 18 hrs by broth microdilution method in presence of 10 ug/ml fibrinogen; format: functional; in short: as §1
[3] = test system: Enterococcus faecalis; assay: Antimicrobial activity against vancomycin-resistant Enterococcus faecalis ATCC 51575 assessed as inhibition of bacterial biofilm after 18 hrs by broth microdilution method; format: functional
In short: (§2)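 Biofilm MBIC on tissue culture-treated polystyrene 96-well plates. Twofold dilutions, 0.2 to 100 μM final, with 2% DMSO final. Inoculum was an overnight culture diluted 1:100 (~5 × 10^6 cells/well) in 0.5× TSB plus 1% glucose, grown 18 h at 37°C. Wells washed, heat-fixed 60°C 60 min, stained with 0.06% crystal violet, OD600 read. MBIC is the lowest concentration giving ≥80% inhibition versus untreated; geometric mean of ≥3 experiments.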

[4] = test system: Enterococcus faecalis; assay: Antimicrobial activity against Enterococcus faecalis ATCC 51575 on medical grade silicone disk assessed as inhibition of bacterial biofilm after 18 hrs by broth microdilution method; format: functional
[5] = test system: Enterococcus faecium; assay: Antimicrobial activity against vancomycin-resistant Enterococcus faecium isolate EF1509 assessed as inhibition of bacterial biofilm after 18 hrs by broth microdilution method; format: functional; in short: as §2
[6] = Cytotoxicity against human HeLa cells after 3 days by MTT assay; format: cell-based
In short: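 HeLa cells were seeded at 4 × 10^3 per well with or without serial dilutions of compound in DMSO. Plates were incubated 3 days at 37°C in minimal essential medium with 10% calf serum, and viability was read by MTT. CC50 was the concentration that reduced MTT-to-formazan conversion by 50%.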

[7] = test system: Staphylococcus aureus; assay: Antimicrobial activity against Staphylococcus aureus ATCC 35556 assessed as inhibition of bacterial biofilm after 18 hrs by broth microdilution method; format: functional
In short: (§3)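 Static biofilm in tissue culture-treated polystyrene 96-well plates in 0.5× TSB with 1% glucose. Overnight culture diluted 1:100 gives about 5 × 10^6 cells/well. Compound 2-fold series, final 0.2–100 μM, 2% DMSO. Incubated 18 h at 37°C. Washed, heat-fixed 60°C for 60 min, stained with 0.06% crystal violet, read at OD600. MBIC is the lowest concentration giving ≥80% inhibition versus untreated. Geometric mean of ≥3 independent experiments.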

[8] = test system: Staphylococcus aureus; assay: Antimicrobial activity against community acquired methicillin-susceptible Staphylococcus aureus assessed as inhibition of bacterial biofilm after 18 hrs by broth microdilution method; format: functional; in short: as §3
[9] = test system: Staphylococcus aureus; assay: Antimicrobial activity against community acquired methicillin-resistant Staphylococcus aureus isolate 23542 assessed as inhibition of bacterial biofilm after 18 hrs by broth microdilution method; format: functional; in short: as §2
[10] = test system: Staphylococcus aureus; assay: Antimicrobial activity against community acquired methicillin-resistant Staphylococcus aureus isolate 24209 assessed as inhibition of bacterial biofilm after 18 hrs by broth microdilution method; format: functional; in short: as §2
[11] = test system: Staphylococcus epidermidis; assay: Antimicrobial activity against coagulase-negative Staphylococcus epidermidis isolate WTBF-45 assessed as inhibition of bacterial biofilm after 18 hrs by broth microdilution method; format: functional; in short: as §2
[12] = test system: Staphylococcus epidermidis; assay: Antimicrobial activity against coagulase-negative Staphylococcus epidermidis isolate WTBF-48 assessed as inhibition of bacterial biofilm after 18 hrs by broth microdilution method; format: functional; in short: as §3
[13] = test system: Staphylococcus epidermidis; assay: Antimicrobial activity against coagulase-negative Staphylococcus epidermidis isolate WTBF-40 assessed as inhibition of bacterial biofilm after 18 hrs by broth microdilution method; format: functional; in short: as §3
[14] = test system: Staphylococcus epidermidis; assay: Antimicrobial activity against coagulase-negative Staphylococcus epidermidis isolate WTBF-46 assessed as inhibition of bacterial biofilm after 18 hrs by broth microdilution method; format: functional; in short: as §3
[15] = test system: Enterococcus faecalis; assay: Antimicrobial activity against vancomycin-resistant Enterococcus faecalis isolate F317 assessed as inhibition of bacterial biofilm after 18 hrs by broth microdilution method; format: functional; in short: as §2
[16] = test system: Enterococcus faecium; assay: Antimicrobial activity against vancomycin-resistant Enterococcus faecium isolate EF208 assessed as inhibition of bacterial biofilm after 18 hrs by broth microdilution method; format: functional; in short: as §2
[17] = test system: Enterococcus faecium; assay: Antimicrobial activity against vancomycin-resistant Enterococcus faecium isolate F1181 assessed as inhibition of bacterial biofilm after 18 hrs by broth microdilution method; format: functional; in short: as §2
[18] = test system: Pseudomonas aeruginosa; assay: Antimicrobial activity against Pseudomonas aeruginosa PAO1 assessed as inhibition of bacterial biofilm after 18 hrs by broth microdilution method; format: functional
In short: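 Polystyrene plates with breathable lids in 1× TSB (0.25% glucose), 37°C for 18 h. Biofilms form at the air-liquid interface. Stained with crystal violet, dye eluted with 30% acetic acid, OD read. Compound 2-fold series, final 0.2–100 μM in 2% DMSO. MBIC taken at ≥80% inhibition versus untreated. Geometric mean of ≥3 experiments.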

[19] = test system: Staphylococcus aureus; assay: Antimicrobial activity against community-acquired Staphylococcus aureus MW2 on medical grade silicone disk assessed as inhibition of bacterial biofilm after 18 hrs by broth microdilution method; format: functional
[20] = test system: Staphylococcus aureus; assay: Antimicrobial activity against Staphylococcus aureus ATCC 35556 assessed as inhibition of bacterial biofilm formation after 18 hrs by broth microdilution method in presence of 10 ug/ml fibronectin; format: functional; in short: as §1
[21] = test system: Staphylococcus aureus; assay: Antimicrobial activity against Staphylococcus aureus NCTC 8325 on medical grade silicone disk assessed as inhibition of bacterial biofilm after 18 hrs by broth microdilution method
[22] = test system: Enterococcus faecalis; assay: Antimicrobial activity against Enterococcus faecalis isolate F177 on medical grade silicone disk assessed as inhibition of bacterial biofilm after 18 hrs by broth microdilution method
[23] = test system: Staphylococcus aureus; assay: Antimicrobial activity against community acquired methicillin-resistant Staphylococcus aureus isolate 49404 assessed as inhibition of bacterial biofilm after 18 hrs by broth microdilution method; format: functional; in short: as §2
[24] = test system: Staphylococcus aureus; assay: Antimicrobial activity against Staphylococcus aureus ATCC 35556 assessed as inhibition of primary adhesion of bacterial biofilm to polystyrene surface under static condition at MBIC after 30 mins by fluorescence emission using BaclLight Live Dead stain; format: functional, organism-based
In short: (§4)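 Mid-log S. aureus ATCC 35556 (OD600 0.5) grown in TSB at 37°C, washed, resuspended in PBS. Compound added (0× to 8× MBIC, 2% DMSO). Suspension placed on tissue culture-treated polystyrene or PVC 96-well plates (eight wells per level) or silicone disks in 24-well plates (three wells). Incubated 30 min at 37°C, then washed. BacLight Live/Dead fluorescence read (ex 485, em 530 nm). Result given as fraction adherent versus untreated.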

[25] = test system: Staphylococcus aureus; assay: Antimicrobial activity against Staphylococcus aureus ATCC 35556 assessed as inhibition of primary adhesion of bacterial biofilm to PVC surface under static condition at MBIC after 30 mins by fluorescence emission using BaclLight Live Dead stain; format: functional, organism-based; in short: as §4
[26] = test system: Staphylococcus aureus; assay: Antimicrobial activity against Staphylococcus aureus ATCC 35556 assessed as effect on protein synthesis at 30 ug/ml; format: functional, organism-based
[27] = test system: Staphylococcus aureus; assay: Antimicrobial activity against community acquired methicillin-resistant Staphylococcus aureus isolate 24102 assessed as inhibition of bacterial biofilm after 18 hrs by broth microdilution method; format: functional; in short: as §2

CCOc1cc(/C=C2\SC(=S)N(c3cccc(F)c3)C2=O)ccc1O
MBIC [1]: 6.25 µM
MBIC [2]: 6.25 µM
MBIC [3]: 63 µM
MBIC [4]: 63 µM
MBIC [5]: >=100 uM
CC50 at 72 h [6]: ≥ 100 µM
MBIC [7]: 4.4 µM
MBIC [8]: 14.9 µM
MBIC [9]: 19.8 µM
MBIC [10]: 100 µM
MBIC [11]: 50 µM
MBIC [12]: 50 µM
MBIC [13]: 59.5 µM
MBIC [14]: 59.5 µM
MBIC [15]: 100 µM
MBIC [16]: 50 µM
MBIC [17]: >=100 uM
MBIC [18]: >=100 uM
MBIC90 [19]: 70.7 µM
MBIC [20]: 6.25 µM
MBIC90 [21]: 70.7 µM
MBIC90 [22]: >=100 uM

CCOc1cc(/C=C2\SC(=S)N(c3ccc(F)cc3)C2=O)ccc1O
MBIC [1]: 3.125 µM
MBIC [2]: 3.125 µM
MBIC [4]: 29.7 µM
MBIC [5]: >=100 uM
CC50 at 72 h [6]: ≥ 100 µM
MBIC [7]: 2.6 µM
MBIC [8]: 14.9 µM
MBIC [9]: 31.5 µM
MBIC [23]: 63 µM
MBIC [10]: 100 µM
MBIC [11]: 25 µM
MBIC [12]: 25 µM
MBIC [13]: 50 µM
MBIC [14]: 50 µM
MBIC [15]: 25 µM
MBIC [16]: 31.5 µM
MBIC [17]: >=100 uM
MBIC [18]: >=100 uM
MBIC90 [19]: 79.4 µM
inhibition [24]: Active
inhibition [25]: Active
inhibition [26]: inactive
MBIC [20]: 6.25 µM
MBIC90 [21]: 79.4 µM
MBIC90 [22]: >=100 uM

CCOc1cc(/C=C2\SC(=S)N(c3cccnc3)C2=O)ccc1O
MBIC [1]: 12.5 µM
MBIC [2]: 12.5 µM
MBIC [3]: 21 µM
MBIC90 [4]: 19.8 µM
MBIC [5]: 21 µM
CC50 at 72 h [6]: ≥ 100 µM
MBIC [7]: 10.5 µM
MBIC [8]: 12.5 µM
MBIC [27]: 19.8 µM
MBIC [9]: 25 µM
MBIC [23]: 31.5 µM
MBIC [10]: 25 µM
MBIC [11]: 17.7 µM
MBIC [12]: 17.7 µM
MBIC [13]: 35.4 µM
MBIC [14]: 25 µM
MBIC [15]: 15.7 µM
MBIC [16]: 15.7 µM
MBIC [17]: >=100 uM
MBIC [18]: >=100 uM
MBIC90 [19]: 25 µM
inhibition [24]: Active
inhibition [25]: Active
inhibition [26]: inactive
MBIC [20]: 12.5 µM
MBIC90 [21]: 25 µM
MBIC90 [22]: 19.8 µM

C=CCOc1cc(/C=C2\SC(=S)N(c3ccc(F)cc3)C2=O)ccc1O
MBIC [1]: 3.125 µM
MBIC [2]: 3.125 µM
MBIC [3]: 35.4 µM
MBIC90 [4]: 100 µM
MBIC [5]: 59.5 µM
CC50 at 72 h [6]: 76.4 µM
MBIC [7]: 2.6 µM
MBIC [8]: 10.5 µM
MBIC [27]: 100 µM
MBIC [23]: 15.7 µM
MBIC [10]: 100 µM
MBIC [11]: 25 µM
MBIC [12]: 12.5 µM
MBIC [13]: 50 µM
MBIC [14]: 70.7 µM
MBIC [15]: 100 µM
MBIC [16]: 35.4 µM
MBIC [17]: >=100 uM
MBIC [18]: >=100 uM
MBIC90 [19]: 100 µM
MBIC [20]: 3.125 µM
MBIC90 [21]: 100 µM
MBIC90 [22]: 100 µM
